Our source for the IC50 and T/C values is ChEMBL document CHEMBL1124873, “Cytotoxicity and antitumor activity of bis(platinum) complexes. A novel class of platinum complexes active in cell lines resistant to both cisplatin and 1,2-diaminocyclohexane complexes” (1990).

The subject of assay [1] is L1210. The experiment in a line: In vitro cytotoxicity in L1210 leukemia resistant to cisplatin. The format is functional, Mus musculus. Particulars: read-out: ID50 (the source's name). In short, it runs like this: (§1)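 L1210 murine leukaemia (sensitive, 40–60-fold DDP-resistant, or 30-fold [Pt(R,R-dach)SO4]-resistant) grown in suspension in McCoy's 5A with 5% horse serum and glutamine. Cells at 5 × 10^4/mL exposed 72 h to 0.01–10 μg/mL (final) compound, from DMF stock diluted in saline (≤0.5% DMF) or water for malonates. Cells Coulter-counted; ID50 from % growth inhibition.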

For assay [2], the system named is L1210. The experiment in a line: In vitro cytotoxicity in L1210 leukemia sensitive to cisplatin. Particulars: read-out: ID50 (the source's name). The format is functional, Mus musculus. The gist of the method: as §1
Assay [3] deals with Mus musculus. Put plainly: Antitumor activity against L1210 leukemia was determined at 5 mg/kg dose given on 1, 5, 9 days after tumor implantation in mice. The class given is functional, organism-based. Also noted: dose 5 mg/kg. The gist of the method:
(§2)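 Male BDF1 mice (18–20 g) inoculated ip with 10^6 L1210/0 or P388 ascites leukemia cells on day 0. Test compound given ip on days 1, 5 and 9; dosing stopped after two doses if over half of the animals had died by day 9. Deaths recorded over 60 days. %T/C = mean survival of treated mice that died ÷ mean survival of untreated tumour-bearing controls. Long-term survivors also counted.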

For assay [4], the system named is Mus musculus. The experiment in a line: Antitumor activity against P388 leukemia was determined at 5 mg/kg dose given on 1, 5, 9 days after tumor implantation in mice. Also noted: dose 5 mg/kg. The format is functional, organism-based. In short, it runs like this:
as §2

pIC50: −log10 of the molar value. Values joined by “and” are separate entries in the source; they are usually repeats but may differ in a detail not shown here. Identical values can stand only once.

In the case of `CC(C)(N)CCC(C)(C)N`, the pIC50 with L1210 [1] (Mus musculus, L1210) was 5.04; in the assay on L1210 [1], 5.26; in the assay with L1210 [2] it was 5.21 and 6.01.

For orientation: T/C means the ratio of treated to control. For the molecule CISPLATIN, the T/C came out at 210% in the assay with Mus musculus [3] and 170% in the assay on Mus musculus [4].
